A word on the % inhibition: it is how much of the control response was suppressed. A low value points to a weak effect. By IC50 is commonly meant the concentration that gives 50% inhibition. Read a high IC50 as weaker potency. The Hill slope is the slope factor of the fitted curve. As a reminder, the pIC50 is −log10 of the IC50, conventionally taken in molar units. A higher pIC50 goes with a low IC50.

Each structure is given as a SMILES string.

The values below come from paper PMC4378865 (Journal of biomolecular screening, 2014).

In data set [1] the target is T1, T. brucei MetRS (Trypanosoma brucei brucei, UniProt Q38C91).
T1 sequence (Q38C91 1-773): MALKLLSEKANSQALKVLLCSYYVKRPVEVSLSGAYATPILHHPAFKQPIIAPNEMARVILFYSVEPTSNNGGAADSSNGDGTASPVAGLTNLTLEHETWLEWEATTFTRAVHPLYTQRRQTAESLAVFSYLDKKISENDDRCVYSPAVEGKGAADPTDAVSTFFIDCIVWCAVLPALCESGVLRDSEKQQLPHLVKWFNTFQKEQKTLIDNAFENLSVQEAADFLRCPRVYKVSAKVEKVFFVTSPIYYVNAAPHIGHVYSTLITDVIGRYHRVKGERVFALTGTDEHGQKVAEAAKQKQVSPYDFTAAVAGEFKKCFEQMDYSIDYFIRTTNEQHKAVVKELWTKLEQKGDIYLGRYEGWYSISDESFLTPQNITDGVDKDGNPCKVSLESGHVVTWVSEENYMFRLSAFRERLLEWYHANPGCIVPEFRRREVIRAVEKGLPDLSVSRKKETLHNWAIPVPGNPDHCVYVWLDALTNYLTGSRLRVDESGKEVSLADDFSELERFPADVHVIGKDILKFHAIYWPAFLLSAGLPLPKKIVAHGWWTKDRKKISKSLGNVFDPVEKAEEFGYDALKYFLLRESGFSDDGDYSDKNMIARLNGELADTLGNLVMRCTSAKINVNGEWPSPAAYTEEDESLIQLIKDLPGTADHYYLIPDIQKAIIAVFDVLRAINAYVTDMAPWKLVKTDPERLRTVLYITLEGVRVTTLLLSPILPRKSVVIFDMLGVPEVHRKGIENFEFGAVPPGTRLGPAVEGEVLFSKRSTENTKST
The data set can be described thus: Orthogonal fluorescence polarization AMP production assay. It counts as biochemical. The essentials:
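Concentration-response was run in triplicate as a 10-point serial dilution from 120 µM. AMP was detected by FP with a Transcreener AMP²/GMP² reagent (Cy5, excitation 620 nm, emission 688 nm), with FP = (S − P)/(P + S). Percent inhibition was normalized per plate between DMSO-only wells and wells with 1.5 µM reference inhibitor.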
In general terms: Fluorescence polarisation rises when a labelled molecule tumbles more slowly, as on binding a larger partner.

Data set [2] concerns Jurkat cells. Description: Jurkat cell cytotoxicity counterscreen. It is filed as cell-based. In short, it runs like this:
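Jurkat E6.1 suspension cells grown in RPMI-1640 with 10% dialyzed FBS, NEAA, pyruvate, HEPES, glutamine and antibiotic-antimycotic at 37 °C, 5% CO₂. CellTiter-Glo added, 10 min RT, then luminescence read. Tested in triplicate. Data normalized per plate: 8 µM doxorubicin as high control, DMSO as low control.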
(In general: Counterscreens check selectivity or assay interference.)

The target in data set [3] is T2, human mitochondrial MetRS (Homo sapiens, UniProt Q96GW9).
T2 sequence (Q96GW9 30-593): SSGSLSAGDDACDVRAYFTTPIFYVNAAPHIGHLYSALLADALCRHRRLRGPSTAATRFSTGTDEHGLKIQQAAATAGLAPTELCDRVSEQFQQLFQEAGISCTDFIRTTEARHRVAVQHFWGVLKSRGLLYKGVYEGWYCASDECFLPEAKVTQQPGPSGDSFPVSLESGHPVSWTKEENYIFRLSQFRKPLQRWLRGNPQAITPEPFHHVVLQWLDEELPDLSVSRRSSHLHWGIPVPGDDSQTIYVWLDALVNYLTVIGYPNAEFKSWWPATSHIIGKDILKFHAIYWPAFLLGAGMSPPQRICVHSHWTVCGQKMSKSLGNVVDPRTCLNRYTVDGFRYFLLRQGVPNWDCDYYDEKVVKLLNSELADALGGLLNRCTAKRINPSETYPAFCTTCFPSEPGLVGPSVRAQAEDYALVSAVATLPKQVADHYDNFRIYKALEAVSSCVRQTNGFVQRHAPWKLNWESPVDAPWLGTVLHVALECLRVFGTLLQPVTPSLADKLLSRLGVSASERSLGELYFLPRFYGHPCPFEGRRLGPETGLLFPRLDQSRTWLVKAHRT
The data set can be described thus: Aminoacylation assay, selectivity counterscreen. It is filed as biochemical.

Data set [4] addresses T1, T. brucei MetRS. Description: Aminoacylation assay, incorporation of [3H]L-methionine into tRNA. It counts as biochemical.
Data set [5] addresses T1, T. brucei MetRS. The data set can be described thus: Luminescence. It counts as biochemical.
The conditions of data set [6]: cited from earlier work.
The target of data set [7] is T1, T. brucei MetRS. The settings on record: formerly shown; cited from earlier work.
Where [8] appears, read: luminescence ATP depletion assay, 1536-well.
Where [9] appears, read: fluorescence polarization assay.

For `Cn1nc(C(F)(F)F)c(-c2cccc(C(F)(F)F)c2)c1NC(=O)Nc1ccc(F)cc1` [CID 2810697], in data set [1] (dose response curve), the “activity in fluorescence polarization assay” value is listed as “inactivity”.
For `O=C(CCCSc1ccc(Cl)cc1)Nc1ccccc1O` [CID 16312830], the “activity in the Jurkat cytotoxicity assay” value in data set [2] (dose response, highest dilution 83.3 M) is recorded as “activity”.
On to `CN(Cc1cc(Cl)cc(Cl)c1)[C@H]1C[C@H]2c3[nH]c4ccccc4c3CCN2C(=O)[C@H]1CO` [CID 46902334], for which the “% inhibition” value is 14.3% in data set [3] (at 1, human mitochondrial MetRS) and 80.3% in data set [3] (at 10, human mitochondrial MetRS).
With `O=C(CN1CCSC1=NCc1ccccc1)c1ccc(Cl)c(Cl)c1` [CID 4656759], the “% inhibition” value in data set [4] stood at 28%.
In the case of `COc1cccc(NC(=O)CSc2nnc3c(n2)[nH]c2ccc(C)cc23)c1` [CID 24793614], the IC50 in data set [5] (setting [8]) amounted to 44 nM.
On to `Oc1cc(NCCCNCc2cc(Cl)cc(Cl)c2)nc2ccccc12` [CID 18353708, 2-((3-((3,5-dichlorobenzyl)amino)propyl)amino)quinolin-4(1H)-one, reference compound], for which the bioavailability result in data set [6] was “poor bioavailability”. In addition, the IC50 was 30.3 ± 4.81 nM in data set [1] and 24.2 ± 2.74 nM in data set [5]. The Hill slope in data set [1] (fluorescence polarization assay, N=3) came to 4.34 ± 0.17; in data set [5] (luminescence ATP depletion assay, N=11) it was 4.41 ± 0.56. In addition, in data set [7], the “inhibition of T. brucei MetRS” value is “sub-micromolar inhibition”.
Consider `O=C(Cn1cc(C(=O)C(=O)N2CCOCC2)c2ccccc21)Nc1cccc(C(F)(F)F)c1` [CID 2973195], for which the IC50 in data set [1] (setting [9]) was 292 nM; in data set [2] (Jurkat cytotoxicity assay), greater than 83000 nM; in data set [5] (setting [8]) it was 171 nM. The figures for the pIC50 in data set [1] (setting [9]), in data set [2] (Jurkat cytotoxicity assay) and in data set [5] (setting [8]) were 6.53, less than 4.08 and 6.77, respectively.
